Assay outcomes: PubChem, Sanford-Burnham Center for Chemical Genomics
Only some compounds are listed: those with a hit (about 1.5% of all), similar ones and a draw of the others.
APJ agonist: activates the human apelin receptor APJ; 330,000 compounds, 0.11% hits; CHO-K1 APJ PathHunter beta-arrestin, luminescence; 0% DMSO wells, 100% apelin; AID 2520; activation, % at 20 µM; P35414;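 active = activation more than six SD over the plate average, tested at 20 µM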;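 note: 0% = DMSO alone and 100% = apelin-13 at 10 nM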
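Assay system: CHO-K1 cells stably expressing ProLink-tagged human APJ and arrestin–beta-gal acceptor. Compound dosing: 20 µM single point, 1% DMSO. Times: 16-18 h seeding, 90 min dark compound exposure, 60 min detection. Detection: beta-gal luminescence. Evaluation: APJ–arrestin association signal. Controls: negative DMSO alone, positive Apelin-13 at 10 nM.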
APJ antag: antagonists of human APJ apelin receptor; P35414; CHO-K1 APJ beta-arrestin complementation, luminescence; inhibition, % at 20 µM; 330,000 compounds, 0.32% hits; AID 2521;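 active = inhibition above about 40% at 20 µM, limit read from the data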;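 note: cells challenged with 10 nM apelin-13 agonist together with compound; plate controls were apelin-13 plus DMSO wells for no effect and DMSO wells lacking apelin-13 for full effect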
CCR6 antagonist: blocks CCL20-driven beta-arrestin recruitment at human CCR6; P51684; CHO-K1 CCR6 PathHunter beta-arrestin, luminescence, CCL20-stimulated; inhibition, % at 20 µM; 340,000 compounds, 0.49% hits; AID 493098;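 active = compounds whose inhibition of the agonist-driven luminescence signal at 20 µM reaches about 50%, limit read from the data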;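 note: cells stimulated with CCL20 at 14 nM final; plate controls were DMSO with CCL20 for no effect and DMSO without agonist for full effect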
EBI2 block: antagonists of human EBI2 receptor | P32249 | EBI2 beta-arrestin recruitment, luminescence, 7a,25-OHC stimulated | inhibition, % at 5 µM | 360,000 compounds, 0.81% hits | AID 651636; in the data active = inhibition above about 38%;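 note: enzyme fragment complementation signal reports receptor beta-arrestin coupling in cells; 0% = agonist plus DMSO wells and 100% = wells without agonist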
CXCR6 block: blocks human CXCR6 beta-arrestin recruitment. O00574. CHO-K1 PathHunter CXCR6 beta-arrestin, luminescence. inhibition, % at 20 µM. 360,000 compounds, 0.36% hits; in the data active = inhibition above about 34%, passing the limit was not always enough;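 note: antagonist mode with CXCL16 agonist at 10 nM final; 0% = 10 nM CXCL16 with DMSO and 100% = unstimulated wells without agonist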
Target sequence (O00574 whole entry, looked up): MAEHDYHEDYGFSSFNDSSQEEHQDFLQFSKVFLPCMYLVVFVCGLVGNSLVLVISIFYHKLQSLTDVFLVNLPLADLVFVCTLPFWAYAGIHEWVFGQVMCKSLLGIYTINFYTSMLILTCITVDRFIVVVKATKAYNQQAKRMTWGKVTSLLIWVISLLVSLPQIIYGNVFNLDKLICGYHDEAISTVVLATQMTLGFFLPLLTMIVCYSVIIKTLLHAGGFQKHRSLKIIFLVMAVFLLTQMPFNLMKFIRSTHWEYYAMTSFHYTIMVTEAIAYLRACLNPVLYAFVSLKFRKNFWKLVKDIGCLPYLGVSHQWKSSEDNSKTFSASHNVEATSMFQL
EBI2 conf: EBI2 (human) antagonism, single concentration confirmation; shares compounds with EBI2 block; EBI2 beta-arrestin luminescence, 7a,25-OHC antagonism; inhibition, % at 5 µM; 2,400 compounds, 29% hits;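 active = inhibition of at least 50%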
EBI2 ag: activates EBI2, counter-screen for EBI2 antagonists; 2,400 tested, under 10 active; shares compounds with EBI2 block; EBI2-expressing cells, agonist mode, luminescence, 60 min; 0% vehicle, 100% 7α,25-dihydroxycholesterol control; activation, % at 5 µM;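 active = activation of at least 50%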
bGal counter: inhibits E. coli beta-galactosidase, counter-screen for EBI2 antagonists | shares compounds with EBI2 block | 2,400 compounds, 1% hits | purified beta-galactosidase, luminescent Galacton Star, 15 min | inhibition, % at 5 µM | AID 652176;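 active = replicate-average signal at least 3 plate SD below neutral wells, shown as high inhibition, flagging enzyme-inhibiting false positives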;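 note: 0% = DMSO wells with enzyme and 100% = wells lacking enzyme; higher means stronger loss of beta-gal luminescence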
Active calls of the source: *; nt = not tested or not shown.

SMILES | APJ agonist | APJ antag | CCR6 antagonist | EBI2 block | CXCR6 block | EBI2 conf | EBI2 ag | bGal counter
COC(=O)C1=C(c2ccc(F)cc2OCc2ccccc2)C[C@@H]2CC[C@H]1N2C(=O)N1CCC(O)(c2ccc(Cl)cc2)CC1 | -2 | 1 | 7 | 52* | 8 | 16 | 3 | -15
O=C(c1ccc(Cl)cc1)C12CN3CN(CN(C3)C1)C2 | -1 | 12 | -6 | -8 | 2 | nt | nt | nt
Cc1ccc(N2Cc3ccccc3C2=N)cc1[N+](=O)[O-] | -5 | 7 | 5 | -11 | 2 | nt | nt | nt
O=C(COc1ccc2ccccc2c1)N1CCN(Cc2c[nH]c3ccccc23)CC1 | -4 | -12 | 6 | 83* | -25 | 53* | 1 | 8
O=C1C2CCN(CC2)C12CC2c1ccc(C(F)(F)F)cc1 (configuration not stated) | -5 | -3 | 10 | 2 | -9 | nt | nt | nt
O=C(COc1ccc(Br)cc1)N1CCN(Cc2c[nH]c3ccccc23)CC1 | 1 | 15 | -5 | 81* | -3 | 54* | 1 | 9
COc1ccc(CN2CCN(C(=O)COc3ccc4ccccc4c3)CC2)c(OC)c1 | -4 | 5 | 13 | 78* | -6 | 69* | 2 | 8
CC(Cc1cnccn1)NCc1c(C(=O)N2CCCCCCC2)nc2ccc(Cl)cn12 (configuration not stated) | -1 | 2 | -13 | 0 | 8 | nt | nt | nt
O=C(COC(=O)Cc1ccccc1)Nc1nnc(-c2ccccc2)o1 | -7 | -1 | 12 | 7 | -2 | nt | nt | nt
COc1ccc(OCC(=O)N2CCN(CC3CC4C=CC3C4)CC2)cc1 (configuration not stated) | -2 | 16 | -10 | 83* | -2 | 56* | 1 | 2
O=C(c1ccccc1)C(CN1CCCC1)c1ccccc1 (configuration not stated) | nt | nt | 8 | -55 | 7 | nt | nt | nt
Cc1cccc(C)c1-n1nnnc1C(c1cccc2ccccc12)N1CCC(n2c(=O)[nH]c3ccccc32)CC1 (configuration not stated) | nt | nt | nt | 42* | 3 | 35 | -1 | -18
CC(ON1CC1(C(F)(F)F)C(F)(F)F)(C(N)=O)C(N)=O (configuration not stated) | -2 | 5 | 3 | -13 | 1 | nt | nt | nt
O=c1c2ccccc2nc(-c2ccc([N+](=O)[O-])cc2)n1-c1ccccc1 | 1 | 6 | -5 | -3 | 2 | nt | nt | nt
CCC(C)N1CCN(C(=O)COc2ccc3ccccc3c2)CC1 (configuration not stated) | 0 | 26 | 8 | 91* | 2 | 74* | 1 | 5
